Reference: ChEMBL document CHEMBL1146446, “Cytotoxic and antiplatelet aggregation principles from Aglaia elliptifolia” (J Nat Prod, 1997)
Converted amounts (≈) assume the structure as drawn.

Key:
A549 = experiment: Cytotoxicity against human A549 cells; format: functional, cell-based
HCT-8 = experiment: Cytotoxicity against human HCT8 cells; format: functional, cell-based
[1] = Antiplatelet aggregation activity against ADP-induced rabbit platelet assessed as platelet aggregation at 100 ug/mL relative to control; format: functional, Oryctolagus cuniculus
Summary of the method: (§1)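 Blood from rabbit marginal ear vein was mixed with EDTA to a final 6 mM. It was spun at 90g for 10 min at room temperature to give platelet-rich plasma, then at 500g for 10 min. Platelets were preincubated with sample or 0.5% DMSO for 1 min at 37 °C, then triggered with ADP, arachidonic acid, collagen (10 µg/mL) or PAF (2 ng/mL). Mean ± S.D.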

[2] = Antiplatelet aggregation activity against arachidonic acid-induced rabbit platelet assessed as platelet aggregation at 100 ug/mL relative to control; format: functional, Oryctolagus cuniculus; summary of the method: as §1
[3] = Antiplatelet aggregation activity against platelet activating factor-induced rabbit platelet assessed as platelet aggregation at 100 ug/mL relative to control; format: functional, Oryctolagus cuniculus; summary of the method: as §1
[4] = Antiplatelet aggregation activity against collagen-induced rabbit platelet assessed as platelet aggregation at 100 ug/mL relative to control; format: functional, Oryctolagus cuniculus; summary of the method: as §1
KB = experiment: Cytotoxicity against human KB cells; format: functional, cell-based
P388 [5] = experiment: In vivo cytotoxic activity against mouse P388 cells at 1 mg/kg relative to control; format: functional
P388 [6] = experiment: Cytotoxicity against mouse P388 cells; format: functional, cell-based
RPMI-7951 = experiment: Cytotoxicity against human RPMI7951 cells; format: functional, cell-based
TE-671 = experiment: Cytotoxicity against human TE671 cells; format: functional, cell-based

SMILES: COc1cccc2c1C(=O)c1c(O)c3c(c(O)c1C2=O)C[C@@](O)(C(=O)CO)C[C@@H]3O[C@H]1C[C@H](N)[C@H](O)[C@H](C)O1.Cl [DOXORUBICIN HYDROCHLORIDE]
- IC50 (A549): 150 ng/mL
- IC50 (HCT-8): 300 ng/mL

SMILES: CC[C@]1(O)C[C@@H]2CN(CCc3c([nH]c4ccccc34)[C@@](C(=O)OC)(c3cc4c(cc3OC)N(C)[C@H]3[C@@](O)(C(=O)OC)[C@H](OC(C)=O)[C@]5(CC)C=CCN6CC[C@]43[C@@H]65)C2)C1.O=S(=O)(O)O [VINBLASTINE SULFATE]
- IC50 (A549): 2 ng/mL
- IC50 (HCT-8): 5 ng/mL

SMILES: COc1cc2ccc(=O)oc2cc1O [SCOPOLETIN]
- Activity [1]: 65.3%
- Activity [2]: 79.2%
- Activity [3]: 90.5%
- Activity [4]: 79.2%
- IC50 (KB): 4000 ng/mL (≈ 20.8 µM)

SMILES: COc1ccc([C@@]23Oc4cc(OC)cc(OC)c4[C@]2(O)[C@H](O)[C@H](C(=O)N(C)C)[C@H]3c2ccccc2)cc1 [ROCAGLAMIDE]
- T/C (P388 [5]): 156%
- Activity [1]: 77.6%
- Activity [2]: 90.5%
- Activity [3]: 85.5%
- Activity [4]: 83.8%
- IC50 (KB): 6 ng/mL (≈ 0.0119 µM)
- IC50 (A549): 6 ng/mL (≈ 0.0119 µM)
- IC50 (HCT-8): 7 ng/mL (≈ 0.0138 µM)
- IC50 (P388 [6]): 5 ng/mL (≈ 0.00989 µM)
- IC50 (RPMI-7951): 2 ng/mL (≈ 0.00396 µM)
- IC50 (TE-671): 6 ng/mL (≈ 0.0119 µM)

SMILES: COc1cc([C@@H]2c3cc4c(cc3[C@@H](O[C@@H]3O[C@@H]5CO[C@@H](C)O[C@H]5[C@H](O)[C@H]3O)[C@H]3COC(=O)[C@H]23)OCO4)cc(OC)c1O [ETOPOSIDE]
- IC50 (KB): 120 ng/mL (≈ 0.204 µM)
- IC50 (P388 [6]): 2620 ng/mL (≈ 4.45 µM)

SMILES: COC(=O)[C@H]1[C@@H](O)[C@@]2(O)c3c(OC)cc(OC)cc3O[C@@]2(c2ccc(OC)cc2)[C@@H]1c1ccccc1 [AGLAFOLIN]
- Activity [1]: 85.2%
- Activity [2]: 0%
- Activity [3]: 0%
- Activity [4]: 88.6%
- IC50 (KB): 1 ng/mL (≈ 0.00203 µM)
- IC50 (A549): 1 ng/mL (≈ 0.00203 µM)
- IC50 (HCT-8): 5 ng/mL (≈ 0.0102 µM)
- IC50 (P388 [6]): 2 ng/mL (≈ 0.00406 µM)
- IC50 (RPMI-7951): 1 ng/mL (≈ 0.00203 µM)
- IC50 (TE-671): 1 ng/mL (≈ 0.00203 µM)
